{
  "source": "paper PMC3544278",
  "about": "(Journal of Medicinal Chemistry, 2012)",
  "key": {"[1]": {"experiment": "Biodistribution of [11C]-radiotracers in rat brain", "type": "in vivo", "conditions": "mean (n = 5) ± SD", "procedure,_shortened": "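Conscious restrained rats (n = 5/time point) received 30–60 MBq [11C]-radiotracer (70–170 GBq/μmol; 0.3–0.8 nmol) iv by tail vein in buffered saline with 0.5% Tween 80. After decapitation, brain regions were excised, blotted, weighed, gamma-counted and decay-corrected against injected-dose standards. SUV = %ID/g […] body weight (kg). Blocking groups got an FAAH inhibitor (2 mg/kg ip, saline/Tween 80) or vehicle 30 min before. Student's t test.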"}, "FAAH": {"target": "T1, FAAH (Rattus norvegicus, UniProt P97612)", "T1 sequence (P97612 1-579)": "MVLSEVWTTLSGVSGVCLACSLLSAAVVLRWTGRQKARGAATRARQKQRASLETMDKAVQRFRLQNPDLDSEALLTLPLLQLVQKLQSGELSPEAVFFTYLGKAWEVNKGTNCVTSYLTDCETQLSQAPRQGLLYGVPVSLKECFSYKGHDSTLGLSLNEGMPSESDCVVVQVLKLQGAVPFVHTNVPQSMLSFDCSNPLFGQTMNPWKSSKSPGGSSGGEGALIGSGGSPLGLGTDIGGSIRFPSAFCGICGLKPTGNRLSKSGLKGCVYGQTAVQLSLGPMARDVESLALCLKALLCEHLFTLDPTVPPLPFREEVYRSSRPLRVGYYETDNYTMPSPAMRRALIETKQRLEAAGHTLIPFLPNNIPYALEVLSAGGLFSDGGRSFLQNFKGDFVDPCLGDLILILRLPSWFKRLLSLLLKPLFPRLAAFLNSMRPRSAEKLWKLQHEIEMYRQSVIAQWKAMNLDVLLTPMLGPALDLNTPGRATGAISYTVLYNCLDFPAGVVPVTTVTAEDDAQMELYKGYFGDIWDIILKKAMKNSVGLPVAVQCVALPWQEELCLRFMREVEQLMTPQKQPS", "experiment": "Irreversible binding of [11C]-radiotracers to FAAH in rat brain parenchyma", "type": "in vivo"}},
  "note": "Marks after values point to notes of the source that are not given here.",
  "data": [
    {"smiles": "O=C(NC1CCCCC1)Oc1cc(O)cc(-c2ccccc2)c1", "note": "[[^11C]1, [^11C-carbonyl]N-cyclohexyl-5-hydroxy[1,1′-biphenyl]-3-ylcarbamic acid ester]", "values": [
      {"measurement": "Regional brain uptake, cortex (2 min)", "setting": "[1]; 2 min post iv injection", "value": "2.40 ± 0.18", "unit": "SUV"},
      {"measurement": "Regional brain uptake, hypothalamus (2 min)", "setting": "[1]; 2 min post iv injection", "value": "1.61 ± 0.23", "unit": "SUV"},
      {"measurement": "Regional brain uptake, cortex (40 min)", "setting": "[1]; 40 min post iv injection", "value": "2.49 ± 0.25", "unit": "SUV"},
      {"measurement": "Regional brain uptake, hypothalamus (40 min)", "setting": "[1]; 40 min post iv injection", "value": "1.14 ± 0.13", "unit": "SUV"},
      {"measurement": "Regional brain uptake, cortex (40 min, blocked)", "setting": "[1]; 40 min post iv injection, pretreated with compound 2 (2 mg/kg, ip)", "value": "0.36 ± 0.04 ^b SUV"},
      {"measurement": "% bound (irreversibly) at 60 min postinjection", "setting": "FAAH", "value": "about 90%"}
    ]}
  ]
}
